ChEMBL document CHEMBL1142354, “Synthesis and biological evaluation of (hetero)arylmethyloxy- and arylmethylamine-phenyl derivatives as potent P-glycoprotein modulating agents” (J Med Chem, 2008)
pEC50: −log10 of the molar value.

What was measured:
[1] = target: T1, ATP-dependent translocase ABCB1 (Homo sapiens, UniProt P08183); assay: Activation of human P-glycoprotein ATPase in Caco-2 cells assessed as ATP depletion at 100 uM; format: cell-based; conditions: caco-2, 100 µM
[2] = target: T1, ATP-dependent translocase ABCB1; assay: Inhibition of human P-glycoprotein mediated [3H]vinblastine transport in human Caco-2 cells; format: cell-based
Caco-2 = assay: Ratio of permeability from basolateral to apical side over apical to basolateral side in human Caco-2 cells
[3] = Cytotoxicity against human Adr cells assessed as LDH release upto 50 uM after 48 hrs; format: cell-based
In short: (§1)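 MCF-7/Adr cells, which overexpress P-gp, were exposed in complete medium with or without test compound. LDH released into the medium was read with CytoTox-One substrate mix: 10 min at room temperature in the dark, then stop solution, fluorescence ex 560/em 590 nm. Cytotoxicity % is (treated LDH − medium background)/(total LDH of lysed untreated cells − background) × 100.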

MCF7 [4] = assay: Cytotoxicity against human MCF7 cells assessed as LDH release upto 50 uM after 48 hrs; format: cell-based; conditions: mcf7, 48 h
[5] = target: T2, Broad substrate specificity ATP-binding cassette transporter ABCG2 (Homo sapiens, UniProt Q9UNQ0); assay: Inhibition of human BCRP pump mediated [3H]mitoxantrone transport in human Caco-2 cells; format: cell-based
T2 sequence (Q9UNQ0 whole entry): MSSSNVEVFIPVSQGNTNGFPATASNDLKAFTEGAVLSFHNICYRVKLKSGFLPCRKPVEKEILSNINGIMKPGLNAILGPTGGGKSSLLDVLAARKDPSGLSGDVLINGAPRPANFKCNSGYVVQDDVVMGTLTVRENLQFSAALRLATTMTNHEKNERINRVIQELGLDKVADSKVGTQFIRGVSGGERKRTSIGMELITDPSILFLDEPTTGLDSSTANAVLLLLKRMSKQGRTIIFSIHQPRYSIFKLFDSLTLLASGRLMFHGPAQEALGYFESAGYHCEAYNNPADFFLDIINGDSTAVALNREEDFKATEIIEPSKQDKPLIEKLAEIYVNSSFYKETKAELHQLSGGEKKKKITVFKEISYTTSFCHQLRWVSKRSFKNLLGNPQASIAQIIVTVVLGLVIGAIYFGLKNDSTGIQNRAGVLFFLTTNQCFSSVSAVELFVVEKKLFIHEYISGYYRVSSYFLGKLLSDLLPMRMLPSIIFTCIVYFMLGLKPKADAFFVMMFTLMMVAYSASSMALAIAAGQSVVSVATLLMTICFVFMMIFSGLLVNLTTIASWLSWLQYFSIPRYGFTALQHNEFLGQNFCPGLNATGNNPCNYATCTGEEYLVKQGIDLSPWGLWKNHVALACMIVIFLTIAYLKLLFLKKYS
In short: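 Caco-2 cells were grown 21 days on multiscreen filters at 10 000 cells/well, and monolayers were used at TEER >800 Ω×cm². 20 nM [³H]-mitoxantrone was added basolaterally with or without compound (0.20–400 µM) for 120 min at 37 °C, and apical appearance was scintillation-counted. Percent inhibition at each concentration gave EC50; three independent determinations, triplicate samples.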

MCF7 [6] = assay: Cytotoxicity against adriamycin-resistant human MCF7 cells assessed as LDH release at 1 uM after 48 hrs; format: cell-based; conditions: mcf7, 48 h; in short: as §1

T1 sequence (P08183 whole entry): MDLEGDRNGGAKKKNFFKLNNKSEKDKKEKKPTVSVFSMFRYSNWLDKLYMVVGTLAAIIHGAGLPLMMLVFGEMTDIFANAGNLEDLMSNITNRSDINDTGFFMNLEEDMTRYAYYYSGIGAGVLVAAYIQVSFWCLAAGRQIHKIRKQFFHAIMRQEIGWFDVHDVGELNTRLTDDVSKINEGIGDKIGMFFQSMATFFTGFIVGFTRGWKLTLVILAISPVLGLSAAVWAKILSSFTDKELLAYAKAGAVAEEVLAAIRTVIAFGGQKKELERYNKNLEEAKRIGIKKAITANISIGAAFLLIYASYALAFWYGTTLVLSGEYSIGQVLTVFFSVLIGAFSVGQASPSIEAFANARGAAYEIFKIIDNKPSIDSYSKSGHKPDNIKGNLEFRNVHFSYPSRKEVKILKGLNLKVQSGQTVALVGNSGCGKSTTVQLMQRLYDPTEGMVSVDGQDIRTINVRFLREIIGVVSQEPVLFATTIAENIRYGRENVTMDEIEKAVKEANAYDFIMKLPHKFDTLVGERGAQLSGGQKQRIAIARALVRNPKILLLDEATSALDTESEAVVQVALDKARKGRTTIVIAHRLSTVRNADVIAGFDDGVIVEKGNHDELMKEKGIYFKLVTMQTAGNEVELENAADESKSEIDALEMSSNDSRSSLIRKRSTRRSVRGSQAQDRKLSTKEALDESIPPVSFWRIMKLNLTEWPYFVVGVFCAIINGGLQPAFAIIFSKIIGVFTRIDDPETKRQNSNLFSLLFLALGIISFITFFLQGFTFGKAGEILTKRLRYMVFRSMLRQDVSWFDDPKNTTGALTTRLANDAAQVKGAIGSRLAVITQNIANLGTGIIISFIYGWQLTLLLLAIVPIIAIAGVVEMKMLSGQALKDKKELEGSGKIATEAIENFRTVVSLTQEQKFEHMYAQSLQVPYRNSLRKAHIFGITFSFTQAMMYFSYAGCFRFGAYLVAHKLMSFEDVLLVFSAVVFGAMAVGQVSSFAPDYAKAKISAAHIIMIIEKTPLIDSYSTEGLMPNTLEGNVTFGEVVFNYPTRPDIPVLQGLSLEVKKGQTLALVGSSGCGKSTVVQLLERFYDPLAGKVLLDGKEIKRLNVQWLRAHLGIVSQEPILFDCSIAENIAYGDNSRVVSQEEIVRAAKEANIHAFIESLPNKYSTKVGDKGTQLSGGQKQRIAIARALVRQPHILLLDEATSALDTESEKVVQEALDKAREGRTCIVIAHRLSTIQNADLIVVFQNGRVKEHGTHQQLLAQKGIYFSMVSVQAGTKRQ

Row | Structure (SMILES) | Activity [1] | pEC50 [2] | Ratio (Caco-2) | Activity [3] | Activity (MCF7 [4]) | pEC50 [5] | Activity (MCF7 [6]) [%]
1 | COc1cccc(CCc2ccccc2OCc2ccccc2)c1 | Not Active |  |  |  |  |  | 
2 | c1ccc(CCc2ccccc2OCc2ccccn2)cc1 | Not Active |  |  |  |  |  | 
3 | COc1cccc(CCc2ccccc2OCc2cccnc2)c1 | Active | < 3.00 |  |  |  |  | 
4 | COc1cccc(CCc2ccccc2OCc2cccc(OC)c2OC)c1 | Active |  |  | Not Active | Not Active | 3.92 | 
5 | COc1cccc(COc2ccccc2CCc2ccccc2)c1OC | Not Active | 6.10 | 0.95 | Not Active | Not Active | 4.12 | 
6 | COc1cccc(CCc2ccccc2NCc2cc(OC)cc(OC)c2)c1 | Not Active | 6.05 | 6.9 | Not Active | Not Active |  | 
7 | COc1cccc(CCc2ccccc2OCc2cc(OC)cc(OC)c2)c1 | Not Active | 5.60 | 6.7 |  |  |  | 
8 | COc1ccc(COc2ccccc2CCc2ccccc2)cc1OC | Not Active | 6.12 | 2.1 | 10% |  | 4.24 | 
9 | COc1ccccc1COc1ccccc1CCc1ccccc1 | Not Active | 4.70 | 1.4 |  |  |  | 
10 | COc1cccc(CCc2ccccc2NCc2ccc(OC)c(OC)c2)c1 | Not Active | 6.74 | 5.6 | Not Active | Not Active | 6.30 | 
11 | COc1cccc(CCc2ccccc2OCc2ccccn2)c1 | Not Active |  |  |  |  |  | 
12 | COc1cc2c(cc1OC)CN(CCc1ccc(NC(=O)c3cccc4c(=O)c5cccc(OC)c5[nH]c34)cc1)CC2 | Not Active |  |  |  |  |  | 
13 | COc1cccc(CCc2ccccc2NCc2cccc(OC)c2)c1 | Not Active | 6.32 | 2.9 | 10% |  | 5.15 | 

Second part, led by results:

Row | Activity [1] | pEC50 [2] | Ratio (Caco-2) | Structure (SMILES) | Activity [3] | Activity (MCF7 [4]) | pEC50 [5] | Activity (MCF7 [6]) [%]
14 | Active | < 3.00 |  | c1ccc(CCc2ccccc2OCc2ccccc2)cc1 |  |  |  | 
15 | Active |  |  | c1ccc(CCc2ccccc2OCc2cccnc2)cc1 |  |  |  | 
16 | Not Active |  | 13 | COc1cccc(CCc2ccccc2OCc2cccc(OC)c2)c1 |  |  |  | 
17 | Not Active | 4.92 | 8.7 | COc1cccc(CCc2ccccc2OCc2ccccc2OC)c1 |  |  |  | 
18 | Not Active | 5.80 | 5.7 | COc1cc(COc2ccccc2CCc2ccccc2)cc(OC)c1 |  |  |  | 
19 | Active | 4.74 | 1.3 | c1ccc(CCc2ccccc2OCc2ccncc2)cc1 |  |  |  | 
20 | Not Active | 7.07 | 5.5 | COc1cccc(CCc2ccccc2NCc2cccc(OC)c2OC)c1 | Not Active | Not Active | 5.82 | 
21 | Not Active | 6.19 | 5.1 | COc1cccc(CCc2ccccc2OCc2ccc(OC)c(OC)c2)c1 | Not Active | Not Active | 3.82 | 
22 | Active | 6.07 | 2.1 | COc1cccc(CCc2ccccc2OCc2ccncc2)c1 |  |  |  | 50
23 | Not Active | 5.51 | 5.1 | COc1ccc(COc2ccccc2CCc2ccccc2)cc1 |  |  |  | 
24 | Not Active | 5.28 | 7.6 | COc1ccc(COc2ccccc2CCc2cccc(OC)c2)cc1 |  |  |  | 
